Values joined by “and” are separate entries in the source; they are usually repeats but may differ in a detail not shown here. Identical values can stand only once.
How the values were obtained:
[1] = Ratio of Vmax/Km for human, mouse or rat SSAO
Procedure, shortened: (§1)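 Crude membranes from human, rat or mouse adipocytes, made by hypo-osmotic lysis in 20 mM HES buffer with antiproteases (around 50 µg protein/assay). Incubated 30 min at 37 °C over a range of amine concentrations. H2O2 read spectrophotometrically with peroxidase, homovanillic acid and aminoantipyrine at 498 nm. Km and Vmax taken from Eadie-Hofstee plots; Vmax/Km ratio also given. Means ± SEM of 3-4 experiments.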

[2] = Maximum velocity for semicarbazide-sensitive amine oxidase (SSAO) of human, mouse or rat crude membranes; format: cell membranes; conditions: Membrane; procedure, shortened: as §1

Row | Ratio [1] | Vmax (nmol/min/mg protein) [2] | Compound
1 | 0.28 and 0.66 and 0.5 |  | NCc1cccc2ccccc12
2 | 0.007 and 0.01 |  | NCc1ccc(S(N)(=O)=O)cc1
3 |  | 1.1 and 3.2 | COc1cccc(CN)c1OC

Reference: ChEMBL document CHEMBL1138761, “Exploring the binding mode of semicarbazide-sensitive amine oxidase/VAP-1: identification of novel substrates with insulin-like activity” (J Med Chem, 2004)
